Source: ChEMBL document CHEMBL1156077, “Piperazinyl-glutamate-pyrimidines as potent P2Y12 antagonists for inhibition of platelet aggregation” (Bioorg Med Chem Lett, 2009)

How the values were obtained:
[1] = target: T1, P2Y purinoceptor 12 (Homo sapiens, UniProt Q9H244); test: Binding affinity at human recombinant P2Y12 receptor expressed in CHO cells by radioligand binding assay; assay type: cell-based
How it was run: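 Washed membranes from CHO cells transfected with synthetic human P2Y12 gene. Compounds as 7-point threefold dilutions, triplicate, 1 h at room temperature. Nonspecific binding defined with 300 nM 2-MeSADP. Filtered, washed with ice-cold Tris pH 7.4. Single-site fit; IC50 converted to Ki by Cheng–Prusoff, geometric mean of n≥2.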

[2] = Selectivity for human P2Y12 receptor over P2Y13
[3] = target: T1, P2Y purinoceptor 12; test: Ratio of compound IC50 to thienopyrimidine IC50 for P2Y12 receptor in human platelet rich plasma assessed as inhibition of ADP-induced platelet aggregation by light transmission aggregometry
How it was run: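 Human platelet-rich plasma was pre-incubated 5 min at 37 °C with compound across seven concentrations (10 down to 0.156). Aggregation was started with ADP (20, final) and followed by light transmission at 626 nm for 15 min at 37 °C. Duplicate concentration-response data were read at the 15-min end-point. IC50 was divided by the IC50 of the thienopyrimidine reference run on the same plate.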

[4] = target: T1, P2Y purinoceptor 12; test: Ratio of compound IC50 to AZD-6140 IC50 for P2Y12 receptor in human platelet rich plasma assessed as inhibition of ADP-induced platelet aggregation by light transmission aggregometry
How it was run: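 Human platelet-rich plasma was pre-incubated 5 min at 37 °C with compound across seven concentrations (10 down to 0.156). Aggregation was started with ADP (20, final) and followed by light transmission at 626 nm for 15 min at 37 °C. Duplicate concentration-response data were read at the 15-min end-point. IC50 was divided by the IC50 of AZD-6140 run on the same plate.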

[5] = Selectivity for human P2Y12 receptor over P2Y1

T1 sequence (Q9H244 whole entry): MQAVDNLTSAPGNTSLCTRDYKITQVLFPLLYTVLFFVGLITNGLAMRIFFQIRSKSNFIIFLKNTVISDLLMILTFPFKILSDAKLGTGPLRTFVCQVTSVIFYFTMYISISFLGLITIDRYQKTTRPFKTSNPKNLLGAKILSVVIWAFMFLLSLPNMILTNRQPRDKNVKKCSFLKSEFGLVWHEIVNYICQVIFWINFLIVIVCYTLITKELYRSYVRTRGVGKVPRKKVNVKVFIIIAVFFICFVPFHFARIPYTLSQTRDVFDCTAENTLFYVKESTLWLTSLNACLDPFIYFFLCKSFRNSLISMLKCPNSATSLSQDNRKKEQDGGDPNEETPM

| Ki [1] [nM] | fold change (FC) [2] | Ratio IC50 [3] | Ratio IC50 [4] | fold change (FC) [5] | SMILES |
| --- | --- | --- | --- | --- | --- |
| 2.9 | > 340 | 0.3 | 1.5 | > 340 | CCCCCOC(=O)N1CCN(C(=O)[C@H](CCC(=O)O)NC(=O)c2cc(N3CCN(C(=O)N(C)C)CC3)nc(-c3ccccc3)n2)CC1 |
| 4.3 | > 340 | 0.3 | 1.2 | > 340 | CCCCCOC(=O)N1CCN(C(=O)[C@H](CCC(=O)O)NC(=O)c2cc(N3CCC(COCCOC)CC3)nc(-c3ccccc3)n2)CC1 |
| 12 | > 340 | 0.8 | 4.4 | > 340 | CCCCCOC(=O)N1CCN(C(=O)[C@H](CCC(=O)O)NC(=O)c2nc(OCC3CCN(C)CC3)cc(-c3ccccc3)n2)CC1 |
| 2.8 | > 340 | 0.1 | 0.4 | > 340 | CCCCCOC(=O)N1CCN(C(=O)[C@H](CCC(=O)O)NC(=O)c2cc(N3CCC(CCN(C)C)CC3)nc(-c3ccccc3)n2)CC1 |
| 0.67 | > 340 | 0.3 | 1.6 | > 340 | CCCCCOC(=O)N1CCN(C(=O)[C@H](CCC(=O)O)NC(=O)c2cc(N3CCC(CC(=O)NCC)CC3)nc(-c3ccccc3)n2)CC1 |
| 11 | > 340 | 0.3 | 1.7 | > 340 | CCCCOC(=O)N1CCN(C(=O)[C@H](CCC(=O)O)NC(=O)c2cc(OC3CCNCC3)nc(-c3ccccc3)n2)CC1 |
| 3.7 | > 340 | 0.3 | 1 | > 340 | CCCCCOC(=O)N1CCN(C(=O)[C@H](CCC(=O)O)NC(=O)c2cc(N3CCN(C(C)=O)CC3)nc(-c3ccccc3)n2)CC1 |
| 4.1 | > 340 | 0.5 | 2.3 | > 340 | CCCCCOC(=O)N1CCN(C(=O)[C@H](CCC(=O)O)NC(=O)c2cc(NCC3CCNC3)nc(-c3ccccc3)n2)CC1 (stereo not given in full) |
| 0.9 | > 340 | 0.2 | 1.2 | > 340 | CCCCCOC(=O)N1CCN(C(=O)[C@H](CCC(=O)O)NC(=O)c2cc(N3CCC(CC(=O)NC)CC3)nc(-c3ccccc3)n2)CC1 |
| 2.6 | > 340 | 0.1 | 0.5 | > 340 | CCCCCOC(=O)N1CCN(C(=O)[C@H](CCC(=O)O)NC(=O)c2cc(N3CCN(CC(=O)N(C)C)CC3)nc(-c3ccccc3)n2)CC1 |
| 2.9 | > 340 | 0.2 | 0.7 | > 340 | CCCCCOC(=O)N1CCN(C(=O)[C@H](CCC(=O)O)NC(=O)c2cc(N3CCC(N4CCOCC4)CC3)nc(-c3ccccc3)n2)CC1 |
| 4.2 | > 340 | 0.4 | 1.7 | > 340 | CCCCCOC(=O)N1CCN(C(=O)[C@H](CCC(=O)O)NC(=O)c2nc(-c3ccccc3)cc(N3CCC(CCN4CCCC4)CC3)n2)CC1 |
| 2.3 | > 340 | 0.3 | 1.5 | > 340 | CCCCCOC(=O)N1CCN(C(=O)[C@H](CCC(=O)O)NC(=O)c2cc(N3CCN(CCOC)CC3)nc(-c3ccccc3)n2)CC1 |
| 22 | > 340 | 1.1 | 6 | > 340 | CCCCCOC(=O)N1CCN(C(=O)[C@H](CCC(=O)O)NC(=O)c2nc(-c3ccccc3)cc(N3CCNCC3)n2)CC1 |
| 3 | > 340 | 0.4 | 1.9 | > 340 | CCCCCOC(=O)N1CCN(C(=O)[C@H](CCC(=O)O)NC(=O)c2nc(-c3ccccc3)cc(N3CCC(CCN)CC3)n2)CC1 |
| 1 | > 340 | 2 | 7.9 | > 340 | CCCCCOC(=O)N1CCN(C(=O)[C@H](CCC(=O)O)NC(=O)c2cc(N3CCOCC3)nc(-c3ccccc3)n2)CC1 |
| 1.4 | > 340 | 0.4 | 2.7 | > 340 | CCCCOC(=O)N1CCN(C(=O)[C@H](CCC(=O)O)NC(=O)c2cc(N3CCC(OC)CC3)nc(-c3ccccc3)n2)CC1 |
| 2.2 | > 340 | 0.3 | 1.7 | > 340 | CCCCCOC(=O)N1CCN(C(=O)[C@H](CCC(=O)O)NC(=O)c2cc(OCC3CCNCC3)nc(-c3ccccc3)n2)CC1 |
| 29 | > 340 | 1.8 | 8.9 | > 340 | CCCCCOC(=O)N1CCN(C(=O)[C@H](CCC(=O)O)NC(=O)c2nc(-c3ccccc3)cc(N3CCN(C(C)=O)CC3)n2)CC1 |
| 0.92 | > 340 | 0.2 | 1.1 | > 340 | CCCCCOC(=O)N1CCN(C(=O)[C@H](CCC(=O)O)NC(=O)c2cc(N3CCC(CC(=O)N4CCC4)CC3)nc(-c3ccccc3)n2)CC1 |
| 0.69 | > 340 | 0.2 | 0.5 | > 340 | CCCCCOC(=O)N1CCN(C(=O)[C@H](CCC(=O)O)NC(=O)c2cc(N3CCC(N)CC3)nc(-c3ccccc3)n2)CC1 |
| 1.6 | > 340 | 0.3 | 2 | > 340 | CCCCCOC(=O)N1CCN(C(=O)[C@H](CCC(=O)O)NC(=O)c2cc(N3CCC(CC(=O)N4CCCC4)CC3)nc(-c3ccccc3)n2)CC1 |
| 2.7 | > 340 | 0.3 | 1.3 | > 340 | CCCCCOC(=O)N1CCN(C(=O)[C@H](CCC(=O)O)NC(=O)c2cc(N3CCN(C)CC3)nc(-c3ccccc3)n2)CC1 |
| 5.8 | > 340 | 1 | 4.7 | > 340 | CCCCCOC(=O)N1CCN(C(=O)[C@H](CCC(=O)O)NC(=O)c2nc(-c3ccccc3)cc(N3CCN(C(N)=O)CC3)n2)CC1 |
| 12 | > 340 | 1 | 3.7 | > 340 | CCCCOC(=O)N1CCN(C(=O)[C@H](CCC(=O)O)NC(=O)c2cc(OCCOC)nc(-c3ccccc3)n2)CC1 |
| 12 | > 340 | 1.6 | 8.3 | > 340 | CCCCCOC(=O)N1CCN(C(=O)[C@H](CCC(=O)O)NC(=O)c2nc(-c3ccccc3)cc(N3CCN(CCOC)CC3)n2)CC1 |
| 2 | > 340 | 0.3 | 1.4 | > 340 | CCCCCOC(=O)N1CCN(C(=O)[C@H](CCC(=O)O)NC(=O)c2cc(N3CCNCC3)nc(-c3ccccc3)n2)CC1 |
| 0.7 | > 340 | 0.08 | 0.4 | > 340 | CCCCOC(=O)N1CCN(C(=O)[C@H](CCC(=O)O)NC(=O)c2cc(N3CCC(C(=O)N4CCCC4)CC3)nc(-c3ccccc3)n2)CC1 |
